Test results reported in ChEMBL document CHEMBL4715780, “Biological evaluation of tetracationic compounds based on two 1,4-diazabicyclo[2.2.2]octane moieties connected by different linkers” (Bioorg Med Chem, 2016).

Experiments:
[1] = Selectivity index, ratio of CC50 for HEK293T cells assessed as reduction in cell viability measured after 24 hrs by MTT assay to MIC for Candida albicans CEMTC 34 assessed as bacterial growth inhibition by CLSI protocol based serial microdilution method; type: toxicity; conditions: human, read-out: Selectivity Index
Summary of the method: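 SI = CC₅₀ (HEK293T) / MIC. HEK293T cells were seeded at 20,000/well overnight, then exposed to 10–250 µg/mL in IMDM with 10% FBS for 24 h. MTT was added for 4 h, solubilised with SDS-HCl, and read at 570 nm; duplicates, ≥2 independent runs. MIC came from two-fold dilutions in Sabouraud dextrose broth at ~5 × 10⁵ CFU/mL, 37 °C with shaking, read at 595 nm, in duplicate.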

[2] = Selectivity index, ratio of CC50 for HEK293T cells assessed as reduction in cell viability measured after 24 hrs by MTT assay to MIC for Salmonella enterica ATCC 14028 assessed as bacterial growth inhibition by CLSI protocol based serial microdilution method; type: toxicity; conditions: human, read-out: Selectivity Index
[3] = test system: Enterococcus faecalis; assay: Antibacterial activity against Enterococcus faecalis ATCC 51299 assessed as concentration required to inhibit visible growth by CLSI protocol based serial microdilution method; type: functional
[4] = Selectivity index, ratio of CC50 for HEK293T cells assessed as reduction in cell viability measured after 24 hrs by MTT assay to MIC for Pseudomonas aeruginosa ATCC 9027 assessed as bacterial growth inhibition by CLSI protocol based serial microdilution method; type: toxicity; conditions: human, read-out: Selectivity Index
[5] = Selectivity index, ratio of CC50 for MDCK cells to EC50 for Influenza A virus (A/Puerto Rico/8/34 (H1N1)) infected in MDCK cells; type: toxicity, cell-based; conditions: dog, read-out: Ratio CC50/EC50
Summary of the method: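 Ratio of CC₅₀ to EC₅₀, both in MDCK cells, with cytotoxicity run in parallel with the antiviral assay. EC₅₀ is the concentration halving virus production (0.3 log₁₀ EID₅₀ titre drop). It was obtained after 1 h compound pre-incubation, infection, 48 h at 37 °C, and hemagglutination read-out with 1% chicken erythrocytes.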

[6] = test system: Staphylococcus aureus; assay: Antibacterial activity against […] Staphylococcus aureus ATCC 25923 assessed as concentration required to inhibit visible growth by CLSI protocol based serial microdilution method; type: functional
[7] = test system: Citrobacter freundii; assay: Antibacterial activity against Citrobacter freundii ATCC 8090 assessed as bacterial growth inhibition by CLSI protocol based serial microdilution method; type: functional
[8] = Selectivity index, ratio of CC50 for HEK293T cells assessed as reduction in cell viability measured after 24 hrs by MTT assay to MIC for Proteus vulgaris ATCC 6380 assessed as bacterial growth inhibition by CLSI protocol based serial microdilution method; type: toxicity; conditions: human, read-out: Selectivity Index
[9] = test system: Pseudomonas aeruginosa; assay: Antibacterial activity against Pseudomonas aeruginosa ATCC 9027 assessed as bacterial growth inhibition by CLSI protocol based serial microdilution method; type: functional
[10] = Cytotoxicity against human MCF7 cells assessed as reduction in cell viability measured after 24 hrs by MTT assay; type: cell-based
Summary of the method: (§1)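 HEK293T or MCF-7 cells in IMDM with 10% FBS, seeded at 20,000 per well and grown overnight. Compounds at […] in fresh medium for 24 h at 37 °C, 5% CO₂. MTT then added for 4 h, precipitate dissolved overnight in SDS-HCl, absorbance read at 570 nm. Viability expressed relative to untreated cells, giving CC₅₀. Duplicate wells, at least two independent repeats.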

[11] = test system: Proteus vulgaris; assay: Antibacterial activity against Proteus vulgaris ATCC 6380 assessed as concentration required to inhibit visible growth by CLSI protocol based serial microdilution method; type: functional
[12] = Selectivity index, ratio of CC50 for HEK293T cells assessed as reduction in cell viability measured after 24 hrs by MTT assay to MIC for Citrobacter freundii ATCC 8090 assessed as bacterial growth inhibition by CLSI protocol based serial microdilution method; type: toxicity; conditions: human, read-out: Selectivity Index
[13] = Cytotoxicity against HEK293T cells assessed as reduction in cell viability measured after 24 hrs by MTT assay; type: cell-based, HEK-293T; conditions: human; summary of the method: as §1
[14] = test system: Candida albicans; assay: Antifungal activity against Candida albicans CEMTC 34 assessed as fungal growth inhibition by CLSI protocol based serial microdilution method; type: functional
Summary of the method: (§2)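 Candida albicans grown in Sabouraud dextrose broth with two-fold serial compound dilutions from water stocks; final inoculum about 5 × 10⁵ CFU/mL. Incubated at 37 °C with orbital shaking (580 rpm). MIC is the lowest concentration preventing growth, by absorbance at 595 nm. MFC is the lowest concentration with no visible growth. Duplicates in two separate experiments.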

[15] = test system: Escherichia coli; assay: Antibacterial activity against Escherichia coli ATCC 25922 assessed as bacterial growth inhibition by CLSI protocol based serial microdilution method; type: functional
[16] = test system: Salmonella typhimurium; assay: Antibacterial activity against Salmonella enterica ATCC 14028 assessed as bacterial growth inhibition by CLSI protocol based serial microdilution method; type: functional, Salmonella enterica subsp. enterica serovar Typhimurium
[17] = test system: Salmonella typhimurium; assay: Antibacterial activity against Salmonella enterica ATCC 14028 assessed as concentration required to inhibit visible growth by CLSI protocol based serial microdilution method; type: functional, Salmonella enterica subsp. enterica serovar Typhimurium
[18] = Selectivity index, ratio of CC50 for HEK293T cells assessed as reduction in cell viability measured after 24 hrs by MTT assay to MIC for Escherichia coli ATCC 25922 assessed as bacterial growth inhibition by CLSI protocol based serial microdilution method; type: toxicity; conditions: human, read-out: Selectivity Index
[19] = Selectivity index, ratio of CC50 for HEK293T cells assessed as reduction in cell viability measured after 24 hrs by MTT assay to MIC for Staphylococcus aureus ATCC 25923 assessed as bacterial growth inhibition by CLSI protocol based serial microdilution method; type: toxicity; conditions: human, read-out: Selectivity Index
[20] = Selectivity index, ratio of CC50 for HEK293T cells assessed as reduction in cell viability measured after 24 hrs by MTT assay to MIC for Enterococcus faecalis ATCC 51299 assessed as bacterial growth inhibition by CLSI protocol based serial microdilution method; type: toxicity; conditions: human, read-out: Selectivity Index
[21] = test system: Influenza A virus; assay: Antiviral activity against Influenza A virus (A/Puerto Rico/8/34 (H1N1) infected in MDCK cells assessed as decrease in viral titer preincubated for 1 hr followed by viral infection and cultivated for 48 hrs followed by supernatant transferred to chicken erythrocyte for 1 hr followed by measuring ability to cause positive hemagglutination; type: functional, organism-based; conditions: A/Puerto Rico/8/1934(H1N1)
Summary of the method: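 MDCK monolayers in MEM were pre-incubated with compound for 1 h at 37 °C, then infected with 10-fold virus dilutions (10⁻¹–10⁻⁶) and held 48 h at 37 °C, 5% CO₂. Supernatant was mixed with an equal volume of 1% chicken erythrocytes, 60 min at room temperature. Titre was taken from the highest dilution giving full agglutination (log₁₀ EID₅₀). Triplicate per concentration.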

[22] = test system: Staphylococcus aureus; assay: Antibacterial activity against […] Staphylococcus aureus ATCC 25923 assessed as bacterial growth inhibition by CLSI protocol based serial microdilution method; type: functional
[23] = test system: Proteus vulgaris; assay: Antibacterial activity against Proteus vulgaris ATCC 6380 assessed as bacterial growth inhibition by CLSI protocol based serial microdilution method; type: functional
[24] = Cytotoxicity against MDCK cells assessed as cell death incubated for 48 hrs by MTT assay; type: cell-based, Canis lupus familiaris; conditions: dog
[25] = test system: Enterococcus faecalis; assay: Antibacterial activity against Enterococcus faecalis ATCC 51299 assessed as bacterial growth inhibition by CLSI protocol based serial microdilution method; type: functional
[26] = test system: Candida albicans; assay: Antifungal activity against Candida albicans CEMTC 34 assessed as concentration required to inhibit visible growth by CLSI protocol based serial microdilution method; type: functional; summary of the method: as §2
[27] = test system: Pseudomonas aeruginosa; assay: Antibacterial activity against Pseudomonas aeruginosa ATCC 9027 assessed as concentration required to inhibit visible growth by CLSI protocol based serial microdilution method; type: functional
[28] = test system: Escherichia coli; assay: Antibacterial activity against Escherichia coli ATCC 25922 assessed as concentration required to inhibit visible growth by CLSI protocol based serial microdilution method; type: functional
[29] = test system: Citrobacter freundii; assay: Antibacterial activity against Citrobacter freundii ATCC 8090 assessed as concentration required to inhibit visible growth by CLSI protocol based serial microdilution method; type: functional

| SMILES | selectivity ratio at 24 h [1] | selectivity ratio at 24 h [2] | MBC [3] [µg/mL] | selectivity ratio at 24 h [4] | selectivity ratio [5] | MBC [6] [µg/mL] | MIC [7] [µg/mL] | selectivity ratio at 24 h [8] | MIC [9] [µg/mL] | CC50 at 24 h [10] [µg/mL] | MBC [11] [µg/mL] | selectivity ratio at 24 h [12] | CC50 at 24 h [13] [µg/mL] | MIC [14] [µg/mL] | MIC [15] [µg/mL] | MIC [16] [µg/mL] | MBC [17] [µg/mL] | selectivity ratio at 24 h [18] | selectivity ratio at 24 h [19] | selectivity ratio at 24 h [20] | other results |
| --- | --- | --- | --- | --- | --- | --- | --- | --- | --- | --- | --- | --- | --- | --- | --- | --- | --- | --- | --- | --- | --- |
| CCCCCCCCCCCC[N+]12CC[N+](C/C=C/C[N+]34CC[N+](CCCCCCCCCCCC)(CC3)CC4)(CC1)CC2 | < 1 | 6 | 1.6 | 6 | 3 | 1.6 | 1.6 | < 1 | 1.6 | 8 | > 100 | 6 | 10 | 12.5 | 3.1 | 16 | 3.1 | 3 | 8 | 6 | EC50 [21]: 2.6 µg/mL; MIC [22]: 1.2 µg/mL; MIC [23]: 100 µg/mL; CC50 at 48 h [24]: 6.8 µg/mL; MIC [25]: 1.6 µg/mL; MFC [26]: 12.5 µg/mL; MBC [27]: 3.1 µg/mL; MBC [28]: 3.1 µg/mL; MBC [29]: 3.1 µg/mL |
| CCCCCCCCCCCC[N+]12CC[N+](CC#CC[N+]34CC[N+](CCCCCCCCCCCC)(CC3)CC4)(CC1)CC2 | 2 | 4 | 3.1 | 7 | < 1 | 3.1 | 6.3 | < 1 | 3.1 | 23 | > 100 | 4 | 22 | 12.5 | 63 | 6.3 | 12.5 | 4 | 14 | 14 | EC50 [21]: > 3 µg/mL; MIC [22]: 1.6 µg/mL; MIC [23]: 100 µg/mL; CC50 at 48 h [24]: 4 µg/mL; MIC [25]: 1.6 µg/mL; MFC [26]: 12.5 µg/mL; MBC [27]: 12.5 µg/mL; MBC [28]: 12.5 µg/mL; MBC [29]: 12 µg/mL |
| CCCCCCCCCCCC[N+]12CC[N+](Cc3ccc(C[N+]45CC[N+](CCCCCCCCCCCC)(CC4)CC5)cc3)(CC1)CC2 | 1 | 10 | 1.6 | 3 | 3 | 1.2 | 1.6 | 1 | 6.3 | 16 | 25 | 10 | 16 | 12.5 | 1.6 | 1.6 | 3.1 | 10 | 27 | 10 | EC50 [21]: 1 µg/mL; MIC [22]: 0.6 µg/mL; MIC [23]: 12.5 µg/mL; CC50 at 48 h [24]: 2.9 µg/mL; MIC [25]: 1.6 µg/mL; MFC [26]: 12.5 µg/mL; MBC [27]: 12.5 µg/mL; MBC [28]: 3.1 µg/mL; MBC [29]: 3.1 µg/mL |
